Measurements from ChEMBL document CHEMBL1125634, “Triazolobenzo- and triazolothienodiazepines as potent antagonists of platelet activating factor” (J Med Chem, 1991).
pIC50: −log10 of the molar value. Calls of active or inactive are those of the source. The calls are words filed in the database; no cut-off is given here.

species: Canis familiaris; experiment: PAF-antagonist activity in dog platelets by PAF-binding assay; No significant inhibition at 1000 nM; format: functional, Canis lupus familiaris; conditions: not given

Q: Which IC50 does the source give for `Cc1nnc2n1-c1cc(C#CCN3C(=O)c4ccccc4C3=O)ccc1C(c1ccccc1F)=NC2` here?
A: Not Active

test system: Cavia porcellus; experiment: Inhibition of PAF-induced bronchoconstriction in the guinea pig after administration (1 mg/kg) intravenously at two-hourpretreatment time; format: functional; conditions: not given

Q: For `CCc1nnc2n1-c1ccc(C#CCN3C(=O)c4ccccc4C3=O)cc1C(c1ccccc1F)=NC2`, which Inhibition is on record?
A: 30%

test system: Cavia porcellus; experiment: Inhibition of PAF-induced bronchoconstriction in guinea pig after oral administration after two-hour pretreatment time; format: functional; conditions: read-out: ID50 (the source's name)
Method in brief: (§1)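 Guinea pigs dosed orally with drug or vehicle 2 h before iv PAF challenge (1 µg/kg, maximal constrictory dose). Propranolol given 5 min before PAF, succinylcholine (1.2 mg/kg iv) to stop breathing, animals ventilated. Read-out is tracheal pressure change, averaged over 3 control and 3 treated animals.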

Q: For `Cc1nnc2n1-c1sc(C#CCN3C(=O)NCc4ccccc43)cc1C(c1ccccc1Cl)=NC2`, which ED50 is on record?
A: 0.05 mg/kg

Q: Which ED50 does the source give for `Cc1nnc2n1-c1sc(C#CCn3c4ccccc4c4ccccc43)cc1C(c1ccccc1Cl)=NC2` here?
A: 0.02 mg/kg

Q: For `Cc1nnc2n1-c1sc(C#CCN3C(=O)c4cccc5cccc(c45)C3=O)cc1C(c1ccccc1Cl)=NC2`, which ED50 is on record?
A: 0.03 mg/kg

Q: For `Cc1nnc2n1-c1sc(C#CCn3c(=O)c4ccccc4c4ccccc43)cc1C(c1ccccc1Cl)=NC2O` (configuration not stated), which ED50 is on record?
A: 0.07 mg/kg

Q: With `Cc1nnc2n1-c1sc(C#CCn3ccc4ccccc4c3=O)cc1C(c1ccccc1Cl)=NC2` as the molecule, how does the ED50 read?
A: 0.03 mg/kg

Q: With `Cc1nnc2n1-c1ccc(C#CCN3C(=O)c4ccccc4C3=O)cc1C(c1ccccc1F)=NC2` as the molecule, how does the ED50 read?
A: 0.5 mg/kg

Q: With `O=c1c2ccccc2c2ccccc2n1CC#Cc1cc2c(s1)-n1c(CO)nnc1CN=C2c1ccccc1Cl` as the molecule, how does the ED50 read?
A: 0.3 mg/kg

Q: For `Cc1nnc2n1-c1sc(C#CCn3c(=O)n(CCN(C)C)c(=O)c4ccccc43)cc1C(c1ccccc1Cl)=NC2`, which ED50 is on record?
A: 0.3 mg/kg

Q: For `Cc1nnc2n1-c1sc(C#CCn3c(=O)c4ccccc4c(=O)c4ccccc43)cc1C(c1ccccc1Cl)=NC2`, which ED50 is on record?
A: 0.03 mg/kg

Q: For `Cc1nnc2n1-c1sc(C#CCC34CCCc5cccc(c53)NC4=O)cc1C(c1ccccc1Cl)=NC2` (configuration not stated), which ED50 is on record?
A: 0.3 mg/kg

Q: Which ED50 does the source give for `C=C=Cn1c(=O)n(CC#Cc2cc3c(s2)-n2c(C)nnc2CN=C3c2ccccc2Cl)c2ccccc21` here?
A: 0.03 mg/kg

Q: Which ED50 does the source give for `Cc1nnc2n1-c1sc(C#CCn3c(=O)n(C)c4ccccc43)cc1C(c1ccccc1Cl)=NC2` here?
A: 0.04 mg/kg

Q: Which ED50 does the source give for `COc1cc2c(cc1OC)C(=O)N(CC#Cc1cc3c(s1)-n1c(C)nnc1CN=C3c1ccccc1Cl)CC2` here?
A: 0.05 mg/kg

Q: Which ED50 does the source give for `Cc1nnc2n1-c1sc(C#CCn3cnc4ccccc43)cc1C(c1ccccc1Cl)=NC2` here?
A: 0.1 mg/kg

Q: With `Cc1nnc2n1-c1sc(C#CCn3c4c(c5cc(Cl)ccc53)CCCCC4)cc1C(c1ccccc1Cl)=NC2` as the molecule, how does the ED50 read?
A: 0.3 mg/kg

Q: With `Cc1nnc2n1-c1ccc(C#CCN3C(=O)c4cccc5cccc(c45)C3=O)cc1C(c1ccccc1Cl)=NC2` as the molecule, how does the ED50 read?
A: 0.6 mg/kg

Q: For `Cc1nnc2n1-c1sc(C#CCn3c4c(c5ccccc53)CCCCC4)cc1C(c1ccccc1Cl)=NC2`, which ED50 is on record?
A: 0.004 mg/kg

Q: Which ED50 does the source give for `Cc1nnc2n1-c1ccc(C#CCN3C(=O)CSc4ccccc43)cc1C(c1ccccc1F)=NC2` here?
A: 0.3 mg/kg

Q: With `Cc1nnc2n1-c1sc(C#CCN3C(=O)OCc4ccccc43)cc1C(c1ccccc1Cl)=NC2` as the molecule, how does the ED50 read?
A: 0.08 mg/kg

Q: With `Cc1nnc2n1-c1sc(C#CCN3C(=O)COc4ccccc43)cc1C(c1ccccc1Cl)=NC2` as the molecule, how does the ED50 read?
A: 0.02 mg/kg

Q: For `Cc1nnc2n1-c1ccc(C#CCN3C(=O)CCc4ccccc43)cc1C(c1ccccc1F)=NC2`, which ED50 is on record?
A: 0.4 mg/kg

Q: For `Cc1nnc2n1-c1sc(C#CCOc3cccnc3)cc1C(c1ccccc1Cl)=NC2`, which ED50 is on record?
A: 0.2 mg/kg

Q: Which ED50 does the source give for `Cc1nnc2n1-c1sc(C#CCN3C(=O)COc4ccc(Cl)cc43)cc1C(c1ccccc1Cl)=NC2` here?
A: 0.05 mg/kg

Q: Which ED50 does the source give for `Cc1nnc2n1-c1sc(C#CCn3c(=O)n(-c4ccccc4)c4ccccc43)cc1C(c1ccccc1Cl)=NC2` here?
A: 0.02 mg/kg

Q: Which ED50 does the source give for `Cc1nnc2n1-c1sc(C#CCOc3ccccc3)cc1C(c1ccccc1Cl)=NC2` here?
A: 0.1 mg/kg

Q: For `Cc1nnc2n1-c1sc(C#CCn3ncc4ccccc43)cc1C(c1ccccc1Cl)=NC2`, which ED50 is on record?
A: 0.02 mg/kg

Q: Which ED50 does the source give for `Cc1nnc2n1-c1sc(C#CCn3c(=O)n(C)c(=O)c4ccccc43)cc1C(c1ccccc1Cl)=NC2` here?
A: 0.02 mg/kg

Q: For `Cc1nnc2n1-c1sc(C#CCN3C(=O)COc4cc(F)ccc43)cc1C(c1ccccc1Cl)=NC2`, which ED50 is on record?
A: 0.02 mg/kg

Q: With `Cc1nnc2n1-c1sc(C#CCN3C(=O)CC(C)(C)c4ccccc43)cc1C(c1ccccc1Cl)=NC2` as the molecule, how does the ED50 read?
A: 0.03 mg/kg

Q: With `Cc1nnc2n1-c1sc(C#CCn3c(=O)c4ccccc4c4ccccc4c3=O)cc1C(c1ccccc1Cl)=NC2` as the molecule, how does the ED50 read?
A: 0.02 mg/kg

Q: For `Cc1nnc2n1-c1sc(C#CCn3c4c(c5cc(Cl)ccc53)CCCC4)cc1C(c1ccccc1Cl)=NC2`, which ED50 is on record?
A: 0.04 mg/kg

Q: With `Cc1nnc2n1-c1sc(C#CCn3c(=O)n(CCN(C)C)c4ccccc43)cc1C(c1ccccc1Cl)=NC2` as the molecule, how does the ED50 read?
A: 0.2 mg/kg

Q: For `Cc1nnc2n1-c1sc(C#CCN3C(=O)c4cccc5cccc3c45)cc1C(c1ccccc1Cl)=NC2`, which ED50 is on record?
A: 0.04 mg/kg

Q: Which ED50 does the source give for `Cc1nnc2n1-c1ccc(C#CCN3C(=O)CCc4ccccc43)cc1C(c1ccccc1F)=N[C@H]2C` here?
A: 0.1 mg/kg

Q: With `CCCCC/C(=C\C=C\C(=O)N[C@H](C)CCCc1cccnc1)c1ccc(OC)cc1` as the molecule, how does the ED50 read?
A: 4 mg/kg

Q: For `Cc1nnc2n1-c1sc(C#CCn3c(=O)ccc4ccccc43)cc1C(c1ccccc1Cl)=NC2`, which ED50 is on record?
A: 0.02 mg/kg

Q: With `Cc1nnc2n1-c1sc(C#CCn3c(=O)c4ccccc4c4ccccc43)cc1C(c1ccccc1Cl)=NC2` as the molecule, how does the ED50 read?
A: 0.01 mg/kg

Q: For `Cc1nnc2n1-c1sc(C#CCn3c(=O)c4cc(Cl)ccc4c4ccc(Cl)cc43)cc1C(c1ccccc1Cl)=NC2`, which ED50 is on record?
A: 0.03 mg/kg

Q: With `Cc1nnc2n1-c1sc(C#CCN3C(=O)CCc4cc(Cl)cc(Cl)c43)cc1C(c1ccccc1Cl)=NC2` as the molecule, how does the ED50 read?
A: 0.02 mg/kg

Q: For `Cc1nnc2n1-c1sc(C#CCn3c(O)nc4ccccc43)cc1C(c1ccccc1Cl)=NC2`, which ED50 is on record?
A: 0.2 mg/kg

Q: With `Cc1nnc2n1-c1sc(CCC(=O)N3CCOCC3)cc1C(c1ccccc1Cl)=NC2` [APAFANT] as the molecule, how does the ED50 read?
A: 1.2 mg/kg

Q: With `Cc1nnc2n1-c1sc(C#CCn3c(=O)c4ccccc4c4ccccc43)cc1C(c1ccccc1Cl)=NC2C` (configuration not stated) as the molecule, how does the ED50 read?
A: 0.03 mg/kg

Q: Which ED50 does the source give for `Cc1nnc2n1-c1sc(C#CCN3CCc4ccccc4C3=O)cc1C(c1ccccc1Cl)=NC2` here?
A: 0.03 mg/kg

Q: Which ED50 does the source give for `Cc1nnc2n1-c1ccc(C#CCCN3C(=O)c4ccccc4C3=O)cc1C(c1ccccc1F)=NC2` here?
A: 0.3 mg/kg

Q: Which ED50 does the source give for `Cc1nnc2n1-c1sc(C#CCn3c4ccccc4c(=O)c4ccccc43)cc1C(c1ccccc1Cl)=NC2` here?
A: 0.02 mg/kg

Q: For `Cc1nnc2n1-c1sc(C#CCN3C(=O)Cn4ccc5c(Cl)ccc3c54)cc1C(c1ccccc1Cl)=NC2`, which ED50 is on record?
A: 0.003 mg/kg

Q: With `Cc1nnc2n1-c1sc(C#CCN3C(=O)CCc4ccc(Cl)cc43)cc1C(c1ccccc1Cl)=NC2` as the molecule, how does the ED50 read?
A: 0.1 mg/kg

target: not listed separately; experiment: PAF-antagonist activity determined in dog platelets by PAF-binding assay; conditions: not given

Q: With `CCCCC/C(=C\C=C\C(=O)N[C@H](C)CCCc1cccnc1)c1ccc(OC)cc1` as the molecule, how does the pIC50 read?
A: 7.40

test system: Cavia porcellus; experiment: Inhibition of PAF-induced bronchoconstriction in guinea pig after oral administration after two-hour pretreatment time; No significant inhibition at 1 mg/kg; format: functional, organism-based; design: dose 1 mg/kg; conditions: not given

Q: For `Cc1nnc2n1-c1sc(I)cc1C(c1ccccc1Cl)=NC2`, which ID50 is on record?
A: inactive

Q: With `Cc1nnc2n1-c1sc(C#CCn3c(=O)c4ccccc4c4ccccc43)cc1C(c1ccccc1Cl)NC2=O` (configuration not stated) as the molecule, how does the ID50 read?
A: inactive

Q: For `Cc1nnc2n1-c1sc(C#CCN3C(=O)CCc4ccccc43)cc1C(c1cc([N+](=O)[O-])ccc1Cl)=NC2`, which ID50 is on record?
A: inactive

Q: For `Cc1nnc2n1-c1sc(I)cc1C(c1cc([N+](=O)[O-])ccc1Cl)=NC2`, which ID50 is on record?
A: inactive

Q: Which ID50 does the source give for `Cc1nnc2n1-c1sc(I)cc1C(c1ccccc1Cl)=NC2C` (configuration not stated) here?
A: inactive

test system: Cavia porcellus; experiment: Compound was measured by using PAF-induced Bronchoconstriction assay in the guinea pig after administration orally after two-hour pretreatment time; format: functional; conditions: po, read-out: ID50 (the source's name); method in brief: as §1

Q: Which ED50 does the source give for `Cc1nnc2n1-c1sc(C#CCN3C(=O)CCc4ccccc43)cc1C(c1ccccc1Cl)=NC2` here?
A: 0.02 mg/kg

test system: Cavia porcellus; experiment: Inhibition of PAF-induced bronchoconstriction in the guinea pig after intravenous administration after one-minute pretreatment time; No significant inhibition at 1 mg/kg; format: functional, organism-based; design: dose 1 mg/kg; conditions: not given

Q: With `Cc1nnc2n1-c1sc(C#CCn3c(=O)c4ccccc4c4ccccc43)cc1C(c1ccccc1Cl)NC2=O` (configuration not stated) as the molecule, how does the ID50 read?
A: inactive

test system: Cavia porcellus; experiment: Inhibitory activity at 0.03 mg/kg was determined against PAF-induced bronchoconstriction in guinea pig; format: functional; conditions: not given
Method in brief: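 Duration-of-action test: single 0.03 mg/kg oral dose given 24 h before iv PAF challenge (1 µg/kg) in ventilated, paralysed guinea pigs. Percent inhibition of the tracheal pressure rise versus vehicle controls. Values are means ± SEM.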

Q: For `Cc1nnc2n1-c1sc(C#CCN3Cc4cccc5cccc(c45)C3=O)cc1C(c1ccccc1Cl)=NC2`, which inhibition in vivo at 0.03 mg/kg is on record?
A: 60%

Q: For `Cc1nnc2n1-c1sc(C#CCn3c4c(c5ccccc53)CCCCC4)cc1C(c1ccccc1Cl)=NC2`, which inhibition in vivo at 0.03 mg/kg is on record?
A: 8%

Q: For `Cc1nnc2n1-c1sc(C#CCn3c(=O)c4ccccc4c4ccccc43)cc1C(c1ccccc1Cl)=NC2`, which inhibition in vivo at 0.03 mg/kg is on record?
A: 75%

Q: With `Cc1nnc2n1-c1sc(C#CCn3c4c(c5ccccc53)CCCC4)cc1C(c1ccccc1Cl)=NC2` as the molecule, how does the inhibition in vivo at 0.03 mg/kg read?
A: 75%

Q: For `Cc1nnc2n1-c1sc(C#CCN3C(=O)Cn4ccc5c(Cl)ccc3c54)cc1C(c1ccccc1Cl)=NC2`, which inhibition in vivo at 0.03 mg/kg is on record?
A: 0%
